# Screens from PubChem.
# Rows were chosen to be rich in hits. Some 2% of all compounds tested hit in one or more screens of this group.
# Hep lipid drop = modulators of hepatic lipid droplet formation. AML12 mouse hepatocytes, oleate lipid droplets, BODIPY imaging. inhibition, % at 6.5 µM. hit rate 0.4% among 240,000;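 active = lipid droplet intensity inhibited by at least 50%, with more than 500 cells counted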
#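 Assay system: AML12 hepatocytes (mouse) / Also added: 100 µM oleic acid challenge / Times: overnight treatment with compound plus oleate / Detection: high-content imaging of BODIPY-stained droplets and DAPI nuclei / Evaluation: % inhibition of lipid droplet signal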
# Arrestin-AP2 inh = blocks beta-arrestin peptide binding to AP2 adaptin. FITC-arrestin peptide / GST-AP2 beads, flow cytometry; AP2 beta2 appendage carries R879A mutation. inhibition, % at 10 µM. hit rate 0.31% among 340,000. AID 504490;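 active = inhibition above a set limit, near 3 SD of compounds lacking own fluorescence, cut at about 54% in these data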;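 also: plate controls were DMSO wells for no effect and 5 µM unlabelled arrestin peptide for full effect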
#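 test system = AP2 appendage R879A on GSH beads | buffer or medium = PBS plus Tween 20 (0.05%) and BSA (0.1%) | incubation = 12 min plus 1 h, RT | detection = bead flow cytometry, FITC channel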
# GRK2 inh = inhibitors of human GRK2 displacing RNA aptamer | P25098 | hit rate 0.59% among 330,000 | inhibition of aptamer binding, % at 10 µM | bead flow cytometry, FAM-aptamer displacement from GRK2 | AID 488847;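 active = inhibition of aptamer binding above 40%, roughly 3 SD of noise, on plates passing a quality check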;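 also: median bead fluorescence of bound FAM aptamer so fluorescent compounds give negative values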
# Target sequence (P25098 whole entry, looked up): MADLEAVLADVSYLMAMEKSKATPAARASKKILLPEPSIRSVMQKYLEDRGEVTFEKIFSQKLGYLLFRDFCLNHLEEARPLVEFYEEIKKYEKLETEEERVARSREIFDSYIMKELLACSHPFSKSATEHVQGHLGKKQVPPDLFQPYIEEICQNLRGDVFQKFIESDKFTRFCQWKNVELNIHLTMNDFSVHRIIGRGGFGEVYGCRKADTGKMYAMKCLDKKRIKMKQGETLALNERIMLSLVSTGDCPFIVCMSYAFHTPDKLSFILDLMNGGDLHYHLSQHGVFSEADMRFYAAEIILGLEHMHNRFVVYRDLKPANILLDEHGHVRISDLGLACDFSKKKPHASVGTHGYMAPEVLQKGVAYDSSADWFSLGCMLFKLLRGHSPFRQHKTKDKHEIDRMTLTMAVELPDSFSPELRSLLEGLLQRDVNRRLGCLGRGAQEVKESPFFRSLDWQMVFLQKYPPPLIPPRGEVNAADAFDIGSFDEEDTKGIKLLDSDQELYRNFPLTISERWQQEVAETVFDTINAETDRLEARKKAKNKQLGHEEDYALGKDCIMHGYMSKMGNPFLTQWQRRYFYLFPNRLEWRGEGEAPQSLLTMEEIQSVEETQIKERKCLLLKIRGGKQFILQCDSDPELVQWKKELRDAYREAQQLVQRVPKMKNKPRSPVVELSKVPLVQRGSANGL
# H9c2 TAG inh = reduces triacylglycerol accumulation in H9c2 cells | Nile Red lipid (TAG) fluorescence; cells loaded with 200 µM oleic acid | inhibition, % at 12.5 µM | hit rate 0.66% among 230,000;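 active = pattern-corrected inhibition of lipid staining of at least 50% with the nuclear-stain viability signal not falling by more than 50%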;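 also: 0% = DMSO wells and 100% = triacsin C control wells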
# NTR1 ag = NTR1 (human) agonism; P30989; NTR1-U2OS beta-arrestin-GFP spot imaging, agonist mode; activation, % at 20 µM; hit rate 0.17% among 330,000; AID 493036;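 active = activation at or above 40% of the spot to cytoplasm intensity ratio, with at least 20 cells analyzed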;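 also: 0% = DMSO without peptide and 100% = 100 nM NTR1 peptide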
# Beta2AR agonist = agonists of human beta-2 adrenergic receptor inducing internalization | Am2.2-beta2AR cells, FAP receptor internalization, flow cytometry | response, % (concentration not given with the values) | hit rate 0.43% among 340,000 | AID 504454;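 active = response above a set limit, near 3 SD of response in nonfluorescent compounds, cut at about 42% in these data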
# Arr-AP2 CP1 = inhibitors of human beta-arrestin and AP2 interaction; shares compounds with Arrestin-AP2 inh; GST-AP2 beads, FITC arrestin peptide binding, flow cytometry; GST-fused beta2-adaptin appendage, R879A mutant; inhibition, % at 10 µM; hit rate 2% among 1,300; AID 504908;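 active = inhibition above a set limit, roughly 3 SD of non-fluorescent compound noise, cut at about 38% in these data; inactive = inhibition at or below that limit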;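 also: loss of bead fluorescence from 50 nM FITC arrestin peptide bound to appendage; 0% = negative control wells and 100% = excess unlabelled arrestin peptide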
# GST-FITC bead = counter-screen for beta-arrestin AP2 inhibitors: GST-GSH bead binding; hit rate 2% among 1,300; AID 588338; inhibition, % at 10 µM; shares compounds with Arrestin-AP2 inh; GST-fluorescein binding to GSH beads, fluorescence;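 active = inhibition above 50%, about 3 SD of the inhibition seen with non-fluorescent compounds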;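 also: fluorescein maleimide labelled GST captured on 4 micron glutathione beads; higher means more loss of bead fluorescence from quenching or blocked binding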
# * = called active by the depositor; x = not tested or not shown.
SMILES,Hep lipid drop,Arrestin-AP2 inh,GRK2 inh,H9c2 TAG inh,NTR1 ag,Beta2AR agonist,Arr-AP2 CP1,GST-FITC bead
CC(=O)CC(=O)Nc1ccc(C(N)=O)cc1,12,46,1,-3,1,-1,-9,-6
CCOc1ccc(C(=O)Nc2cc(NC(=O)c3ccc(OCC)c(Cl)c3)cc(C(=O)O)c2)cc1Cl,1,-5,x,-13,0,-10,x,x
O=C(CNC(=S)NC(=O)c1ccccc1Br)c1ccccc1,25,102*,17,x,0,4,27,10
CCn1c(=O)n(CC(=O)Nc2cc(OC)ccc2OC)c(=O)c2ccccc21,x,26,0,-4,1,-11,-5,15
COc1cccc(/C=C2\CCCCC2=O)c1,1,-4,6,x,1,1,x,x
O=C(OCc1cn([C@@H]2C[C@H](c3ccccc3)N(Cc3cccs3)C[C@H]2O)nn1)c1ccccc1,x,x,x,-14,x,x,x,x
Cc1ccc(S(=O)(=O)N2CCC(C(=O)N3CCC3)CC2)cc1,-19,54*,2,-7,0,1,5,-3
COc1ccc(C(=O)COC(=O)c2ccccn2)cc1OC,x,56*,1,4,2,0,-2,3
CCCCCCn1c(N2CCN(c3cccc(Cl)c3)CC2)nc2c1c(=O)[nH]c(=O)n2C,x,4,1,32,30,20,x,x
CCCCCC(=O)Nc1cccc(C2=NOC3(C2)C[C@@H](C(N)=O)N(C(=O)c2cc([N+](=O)[O-])cc([N+](=O)[O-])c2)C3)c1 (some centres not stated),x,0,6,0,3,-5,x,x
O=C(NN1CCOCC1)c1cccc(Cl)c1,-8,71*,3,-5,-1,-1,1,-11
c1ccc(-c2ccc(C3=Nn4c(nnc4-c4cc(-c5ccccc5)n[nH]4)SC3)cc2)cc1,x,6,10,x,10,-7,x,x
CN(C)c1cccc(C(=O)NNC(=O)CSc2ccccc2)c1,-10,22,0,x,0,11,x,x
Cc1cc2nc(-c3ccc(NC(=O)C(C)C)cc3)oc2cc1C,3,60*,0,10,1,-7,-10,0
CN(Cc1ccc(C(C)(C)C)cc1)C(=O)C1CSC2(C)CCC(=O)N12 (configuration not stated),x,26,0,-1,2,1,x,x
Cc1ccc(CN2CCN(c3ncccn3)CC2)o1,7,-1,3,x,1,5,x,x
COc1ccc(NC(=O)C2CCCN(S(=O)(=O)c3c(C)[nH]c(=O)[nH]c3=O)C2)cc1OC (configuration not stated),-57,60*,5,1,-2,-2,-10,-3
COC(=O)CSc1nc(N)nc(C)c1Br,x,56*,12,9,0,4,-13,-3
CCOc1ccc(C(=O)Nc2cc3c(cc2N2CCCC2)n(CC)c(=O)n3CC)cc1OCC,-2,-3,0,x,4,5,0,-7
O=C(Nc1nnc(C2=COCCO2)o1)C1CCCCC1,5,59*,1,-3,0,4,4,1
CC1CCCN(C2(O)C(=O)Nc3ccc(Cl)cc32)C1 (configuration not stated),x,57*,4,x,-1,0,12,-1
O=CN1CCN(C(C(=O)NC2CCCC2)c2cc3c(cc2[N+](=O)[O-])OCO3)CC1 (configuration not stated),-1,60*,0,-1,1,-9,14,8
CCc1nc2cc(NC(=O)C3(C)CCCN(C(C)C)C3)ccc2o1 (configuration not stated),x,x,x,10,x,x,x,x
Cc1ccc(S(=O)(=O)N2CCCC(C(=O)NC3CCCC3)C2)cc1Cl (configuration not stated),-3,57*,1,x,-1,14,-10,0
O=C(Nc1ccccc1Cl)OCC#CCOC(=O)Nc1ccccc1Cl,x,x,x,-11,x,x,x,x
SMILES,Hep lipid drop,Arrestin-AP2 inh,GRK2 inh,H9c2 TAG inh,NTR1 ag,Beta2AR agonist,Arr-AP2 CP1,GST-FITC bead
CCCCn1c(N)c(N(CCOC)C(=O)COC(=O)COc2ccccc2C#N)c(=O)[nH]c1=O,x,56*,0,-10,2,1,19,3
CCN(c1ccccc1)S(=O)(=O)c1ccc(OC)c(NC(=O)C2CC(=O)N(Cc3ccccc3)C2)c1 (configuration not stated),-39,5,0,10,2,13,x,x
COc1ccc(C2/C=C\CN(C(=O)OCC3c4ccccc4-c4ccccc43)CC(=O)N2Cc2cccc(F)c2)cc1 (configuration not stated),x,37,1,29,11,0,x,x
Cc1cc(C)cc(NC(=O)CN2CCC(NC(=O)c3ccccc3F)CC2)c1,x,0,0,14,-1,1,x,x
O=C(CCCc1ccncc1)c1ccccc1,x,13,x,-3,x,-7,x,x
Cc1ccc([C@H]2C[C@H](O)[C@@H](n3cc(COC(=O)c4ccccc4)nn3)CN2Cc2cccs2)cc1,x,x,x,-13,x,x,x,x
CN(CC(=O)Nc1ccccc1C(F)(F)F)C(=O)C1CC1,x,4,0,12,0,3,x,x
CCSc1nnc(-c2sc3nnc(-c4ccccc4)c(-c4ccccc4)c3c2N)o1,x,73*,37,x,3,13,19,13
Cc1cc(NC(=O)c2ccc(F)cc2)n(C)n1,-7,-4,0,x,0,0,x,x
O=C(CN(C1CC1)S(=O)(=O)c1ccc(S(=O)(=O)N2CCCCCC2)cc1)Nc1ccccc1,x,-10,0,25,16,1,x,x
COc1ccc(N2CCN(C(=O)c3cccc(S(=O)(=O)N4CCc5ccccc54)c3)CC2)cc1,x,9,5,-19,3,6,x,x
COc1ccc(NC(=O)CCCn2c(=O)[nH]c3ccccc3c2=O)cc1,x,9,0,4,-1,-7,-14,-6
CC(=O)Nc1ccc(Nc2cc(C)nc3c(-c4ccccc4)c(C)nn23)cc1,-8,10,1,x,17,-7,x,x
COc1ccc(NC(=O)CCC(=O)N(Cc2ccc(OC)c(OC)c2)c2nccs2)c(OC)c1,-5,56*,0,11,3,39,-1,-3
O=C(Cn1c(=O)[nH]c2ccccc2c1=O)Nc1ccc2c(c1)OCO2,-2,-2,3,x,1,1,1,0
COc1ccc(OCC(=O)Nc2ccccc2Cl)cc1,-1,-13,1,-4,0,-1,x,x
